Reference: ChEMBL document CHEMBL5257120 (Bioorg Med Chem, 2023)
Calls of active or inactive are those of the source. No cut-off for these calls is given here.

Key:
MDA-MB-231 [1] = test: Cytotoxicity against human MDA-MB-231 cells incubated for 72 hrs by Sulphorhodamine assay; type: functional, cell-based; settings: MDA-MB-231, 72 h
[2] = Selectivity index, ratio of IC50 for african green monkey Vero cells to IC50 for human K562 cells; type: toxicity; settings: Vero cells versus K562 cells, read-out: Ratio IC50
MCF7 = test: Cytotoxicity against human MCF7 cells incubated for 72 hrs by Sulphorhodamine assay; type: functional, cell-based; settings: MCF7, 72 h
Homo sapiens = organism: Homo sapiens; test: Selectivity ratio, ratio of inhibition of HDAC in human HeLa nuclear extract assessed as residual activity to inhibition of human recombinant HDAC6 assessed as residual activity
In short: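 Compounds at 20 μM tested by fluorometric assay on HeLa nuclear extract (class I/II HDACs) and on human recombinant HDAC6. Residual activity is expressed relative to untreated control. Selectivity is the ratio of PanHDAC to HDAC6 residual activity: ≥7 high, 2.5–6.9 moderate, <2.5 low.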

[3] = Cytotoxicity against african green monkey Vero cells incubated for 72 hrs by Sulphorhodamine assay; type: toxicity, cell-based; settings: African green monkey (Chlorocebus sabaeus)
K562 [4] = test: Cytotoxicity against human K562 cells incubated for 72 hrs by Sulphorhodamine assay; type: functional, cell-based; settings: K562, 72 h
Tubulin (Homo sapiens) [5] = molecular target: T1, Tubulin (Homo sapiens) (UniProt P68371+Q9H4B7+P0DPH7+P68366+Q13509+Q71U36+P04350+Q3ZCM7+P07437+P68363+Q9BQE3+Q6PEY2+Q13885+Q9BVA1+Q9BUF5); test: Induction of microtubule stabilization (unknown origin) at 5 uM; type: protein-complex assay
[6] = Antiinflammatory activity in mouse peritoneal macrophage assessed as reduction in LPS-induced IL6 production at 10 ug/ml; type: functional; settings: dose 10 µg/ml
[7] = Antiinflammatory activity in mouse peritoneal macrophage assessed as inhibition of LPS-induced TNFalpha production at 1 ug/ml relative to control; type: functional; parameters: scale not given: the % may be the effect or the level left; settings: dose 1 µg/ml
Tubulin (Homo sapiens) [8] = molecular target: T1, Tubulin (Homo sapiens); test: Induction of microtubule stabilization in human HeLa cells assessed as effect on cellular cytoskeletal network of tubulin at 5 to 10 uM incubated for 4 hrs by Alexa Fluor 488 staining based confocal microscopic analysis; type: cell-based; settings: dose 5-10 µM
In short: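 HeLa cells treated for 4 h at 5 and 10 μM. Microtubules immunostained with Alexa Fluor 488-conjugated anti-β-tubulin and imaged by confocal microscopy with a 60× Plan Apochromat objective. References: paclitaxel 5 nM, podophyllotoxin 5 μM.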

[9] = Antiinflammatory activity in mouse peritoneal macrophage assessed as reduction in LPS-induced IL6 production at 1 ug/ml; type: functional; settings: dose 1 µg/ml
[10] = Antiinflammatory activity in mouse peritoneal macrophage assessed as reduction in LPS-induced TNFalpha production at 1 ug/ml; type: functional; settings: dose 1 µg/ml
[11] = Antiinflammatory activity in mouse peritoneal macrophage assessed as inhibition of LPS-induced IL6 production at 1 ug/ml relative to control; type: functional; parameters: scale not given: the % may be the effect or the level left; settings: dose 1 µg/ml
[12] = Antiinflammatory activity in mouse peritoneal macrophage assessed as inhibition of LPS-induced TNFalpha production at 10 ug/ml relative to control; type: functional; parameters: scale not given: the % may be the effect or the level left; settings: dose 10 µg/ml
K562 [13] = test: Induction of cell cycle arrest in human K562 cells assessed as S phase arrest at 1.625 to 6.5 uM incubated for 24 hrs by propidium iodide staining based method; type: functional; settings: dose 1.625-6.5 µM
[14] = Antiinflammatory activity in mouse peritoneal macrophage assessed as reduction in LPS-induced TNFalpha production at 10 ug/ml; type: functional; settings: dose 10 µg/ml
MDA-MB-231 [15] = test: Induction of cell cycle arrest in human MDA-MB-231 cells assessed as S phase arrest at 1.625 to 6.5 uM incubated for 24 hrs by propidium iodide staining based method; type: functional; settings: dose 1.625-6.5 µM
[16] = Antiinflammatory activity in mouse peritoneal macrophage assessed as inhibition of LPS-induced IL6 production at 10 ug/ml relative to control; type: functional; parameters: scale not given: the % may be the effect or the level left; settings: dose 10 µg/ml
Tubulin (Homo sapiens) [17] = molecular target: T1, Tubulin (Homo sapiens); test: Induction of microtubule stabilization (unknown origin) at 1 to 5 uM; type: protein-complex assay; settings: dose 1-5 µM
MDA-MB-231 [18] = test: Induction of cell cycle arrest in human MDA-MB-231 cells assessed as S phase arrest at 0.285 to 1.14 uM incubated for 24 hrs by propidium iodide staining based method; type: functional; settings: dose 0.285-1.14 µM

| SMILES | Ratio (Homo sapiens) | IC50 (MDA-MB-231 [1]) [µM] | selectivity ratio [2] | IC50 (MCF7) [µM] | IC50 at 72 h [3] [µM] | IC50 (K562 [4]) [µM] | other results |
| --- | --- | --- | --- | --- | --- | --- | --- |
| CN1CCc2c(c3ccccc3n2Cc2ccc(C(=O)NO)cc2)C1 [TUBASTATIN A] | – | – | – | – | – | 2.07 | – |
| CC(=O)O[C@H]1C(=O)[C@@]2(C)[C@H]([C@H](OC(=O)c3ccccc3)[C@]3(O)C[C@H](OC(=O)[C@H](O)[C@@H](NC(=O)c4ccccc4)c4ccccc4)C(C)=C1C3(C)C)[C@]1(OC(C)=O)CO[C@@H]1C[C@@H]2O | – | – | – | – | – | – | Activity (Tubulin (Homo sapiens) [5]): Active |
| COc1ccc2c(c1)CC(Cc1ccc(C(=O)NO)cc1)C2=O (stereo not drawn) | – | 28.8 | 2.99 | 55.2 | 55.5 | 18.6 | – |
| COc1cc2c(cc1OC)C(=O)C(Cc1ccc(C(=O)NO)cc1)C2 (stereo not drawn) | – | > 100 | – | > 100 | 193 | > 100 | – |
| COc1cccc2c1C(=O)c1c(O)c3c(c(O)c1C2=O)C[C@@](O)(C(=O)CO)C[C@@H]3O[C@H]1C[C@H](N)[C@H](O)[C@H](C)O1 [DOXORUBICIN] | – | 0.57 | – | – | 1.87 | 5.23 | Activity (MDA-MB-231 [18]): Active |
| COc1cc([C@@H]2c3cc4c(cc3[C@H](O)[C@H]3COC(=O)[C@H]23)OCO4)cc(OC)c1OC [PODOFILOX] | – | 20.2 | – | 10 | – | 18.4 | – |
| C[C@@H]1C[C@H]2[C@@H]3CCC4=CC(=O)C=C[C@]4(C)[C@@]3(F)[C@@H](O)C[C@]2(C)[C@@]1(O)C(=O)CO [DEXAMETHASONE] | – | – | – | – | – | – | Activity [7]: 52.82%; Activity [9]: 1792.75 pg/mL; Activity [10]: 581.27 pg/mL; Activity [11]: 40.5% |
| COc1cc2c(cc1OC)C(=O)C(Cc1ccc(CCC(=O)NO)cc1)C2 (stereo not drawn) | – | 32.6 | 1.6 | 51.7 | 48.7 | 30.4 | – |
| CC/C(=C(\c1ccccc1)c1ccc(OCCN(C)C)cc1)c1ccccc1 [TAMOXIFEN] | – | 18.5 | – | – | 36.2 | – | – |
| COc1ccc2c(c1)CC(Cc1ccc(CCC(=O)NO)cc1)C2=O (stereo not drawn) | – | > 100 | 1.85 | 93.9 | 114 | 61.8 | – |

Now from value to compound, other results behind:

| Ratio (Homo sapiens) | SMILES | IC50 (MDA-MB-231 [1]) [µM] | selectivity ratio [2] | IC50 (MCF7) [µM] | IC50 at 72 h [3] [µM] | IC50 (K562 [4]) [µM] | other results |
| --- | --- | --- | --- | --- | --- | --- | --- |
| inactive | COc1cc2c(cc1OC)C(=O)/C(=C\c1ccc(/C=C/C(=O)NO)cc1)C2 | > 100 | > 1 | > 100 | 129 | > 100 | – |
| > 7 | COc1cc(C2c3c(cc(OC)c(OC)c3OC)C(=O)C2Cc2ccc(C(=O)NO)cc2)cc(OC)c1OC (stereo not drawn) | > 100 | 2.5 | 87.5 | 91.8 | 36.8 | – |
| 2.5 | COc1cc2c(cc1OC)C(=O)/C(=C\c1ccc(/C=C/C(=O)NOCc3ccccc3)cc1)C2 | – | – | – | – | – | – |
| > 7 | COc1cc(C2/C(=C/c3ccc(OCCCC(=O)NO)cc3)C(=O)c3cc(OC)c(OC)c(OC)c32)cc(OC)c1OC (stereo not drawn) | 3.25 | 28.4 | 49.7 | 47.2 | 1.66 | Activity [6]: 2648.31 pg/mL; Activity [7]: 12.34%; Activity (Tubulin (Homo sapiens) [8]): Active; Activity [9]: 2730.53 pg/mL; Activity [10]: 1180.12 pg/mL; Activity [11]: 9.38%; Activity [12]: 15.04%; Activity (K562 [13]): Active; Activity [14]: 1046.79 pg/mL; Activity (MDA-MB-231 [15]): Active; Activity [16]: 12.11%; Activity (Tubulin (Homo sapiens) [17]): Active |
| > 7 | COc1cc2c(cc1OC)C(=O)/C(=C\c1ccc(C(=O)NOCc3ccccc3)cc1)C2 | – | – | – | – | – | – |
| > 7 | COc1cc2c(cc1OC)C(=O)/C(=C\c1ccc(C(=O)NO)cc1)C2 | > 100 | 1.88 | > 100 | 88.4 | 46.9 | – |
| > 7 | COc1ccc2c(c1)C/C(=C/c1ccc(C(=O)NOCc3ccccc3)cc1)C2=O | – | – | – | – | – | – |
| inactive | COc1cc(C2/C(=C/c3ccc(/C=C/C(=O)NOC(C)=O)cc3)C(=O)c3cc(OC)c(OC)c(OC)c32)cc(OC)c1OC (stereo not drawn) | 19.1 | 2.01 | 75 | 47.5 | 23.6 | – |
| 2.5 | COc1cc(C2c3c(cc(OC)c(OC)c3OC)C(=O)C2Cc2ccc(CCC(=O)NO)cc2)cc(OC)c1OC (stereo not drawn) | 20.7 | 1.47 | 52.3 | 76.2 | 51.9 | – |
| 2.5 | COc1ccc2c(c1)C/C(=C/c1ccc(/C=C/C(=O)NOCc3ccccc3)cc1)C2=O | – | – | – | – | – | – |
| > 7 | COc1ccc2c(c1)C/C(=C/c1ccc(/C=C/C(=O)NO)cc1)C2=O | > 100 | ≤ 1 | 97.5 | 100 | > 100 | – |
| inactive | COc1cc(C2/C(=C/c3ccc(C(=O)NO)cc3)C(=O)c3cc(OC)c(OC)c(OC)c32)cc(OC)c1OC (stereo not drawn) | > 100 | 1.51 | 60.1 | 72.2 | 47.7 | – |
